Experimental data published in ChEMBL document CHEMBL2021818, “Novel desosamine-modified 14- and 15-membered macrolides without antibacterial activity” (2012).
Values after ≈ are worked out from the molar mass of the structure shown.

Key:
Assay type in all cases: functional
Staphylococcus aureus = assay: Antibacterial activity against Staphylococcus aureus ATCC 13709 after 24 hrs at 37 degC by CLSI protocol based microdilution method; conditions: ATCC 13709, 24 h
Summary of the method: (§1)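 Macrolide-susceptible strains, broth microdilution MIC per CLSI. Media: Mueller–Hinton broth (MHB) for S. aureus and M. catarrhalis, MHB plus 5% horse serum for streptococci, Haemophilus test medium for H. influenzae. Compounds dissolved in DMF (5 mg/mL stock) and serially twofold diluted in medium over 64 to 0.125 µg/mL. MIC read after 24 h incubation at 37 °C.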

Streptococcus pneumoniae = assay: Antibacterial activity against Streptococcus pneumoniae ATCC […] after 24 hrs at 37 degC by CLSI protocol based microdilution method; summary of the method: as §1
Streptococcus pyogenes = assay: Antibacterial activity against Streptococcus pyogenes ATCC 700294 after 24 hrs at 37 degC by CLSI protocol based microdilution method; conditions: ATCC 700294, 24 h; summary of the method: as §1
Haemophilus influenzae = assay: Antibacterial activity against Haemophilus influenzae ATCC 49247 after 24 hrs at 37 degC by CLSI protocol based microdilution method; conditions: ATCC 49247, 24 h; summary of the method: as §1
Moraxella catarrhalis = assay: Antibacterial activity against Moraxella catarrhalis ATCC 23246 after 24 hrs at 37 degC by CLSI protocol based microdilution method; conditions: ATCC 23246, 24 h; summary of the method: as §1

CC[C@H]1OC(=O)[C@H](C)[C@@H](O[C@H]2C[C@@](C)(OC)[C@@H](O)[C@H](C)O2)[C@H](C)[C@@H](O[C@@H]2O[C@H](C)C[C@H](N(C)C)[C@H]2O)[C@](C)(OC)C[C@@H](C)C(=O)[C@H](C)[C@@H](O)[C@]1(C)O [CLARITHROMYCIN]
MIC (Staphylococcus aureus): 0.25 µg/mL (≈ 0.334 µM)
MIC (Streptococcus pneumoniae): < 0.125 µg/mL
MIC (Streptococcus pyogenes): < 0.125 µg/mL
MIC (Haemophilus influenzae): 8 µg/mL (≈ 10.7 µM)
MIC (Moraxella catarrhalis): < 0.125 µg/mL
